This is an account of results in ChEMBL document CHEMBL3769360, “Phthalimido-thiazoles as building blocks and their effects on the growth and morphology of Trypanosoma cruzi” (Eur J Med Chem, 2016).

Each structure is given as a SMILES string.

A short description of data set [1]: Cytotoxicity against BALB/c mouse splenocytes assessed as highest non-toxic concentration causing >90 % incorporation of [3H]-thymidine after 24 hrs by beta counting method. It is filed as cell-based, Splenocyte. As to conditions: read-out: MNTD90. A digest of the protocol: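 BALB/c mouse splenocytes at 5 × 10^6 cells/well in RPMI-1640 with 10% inactivated FBS. Compounds were dissolved in DMSO (10 mg/mL stock) and serially diluted to 1.0, 5.0, 10, 25, 50 and 100 (final), in triplicate. Controls were saponin and medium with DMSO. 3H-thymidine was added, then 24 h at 37 °C, 5% CO2, and beta counting. Untreated = 100%; >90% incorporation counted as nontoxic.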

Data set [2] concerns Trypanosoma cruzi. As to the kind of experiment: Trypanocidal activity against epimastigote form of Trypanosoma cruzi Dm28c after 11 days by neubauer chamber method. The data set is classed as functional. The note with it: 264 h.
Data set [3] has as its system Trypanosoma cruzi. As to the kind of experiment: Trypanocidal activity against trypamostigote form of Trypanosoma cruzi Y infected in African green monkey Vero cells after 24 hrs by neubauer chamber method. The data set is classed as functional, organism-based. A digest of the protocol: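 Y strain trypomastigotes harvested from Vero cell supernatants, 4 × 10^5 cells/well, compounds in triplicate, benznidazole as positive control. Incubated 24 h at 37 °C, 5% CO2. Motile parasites counted in a Neubauer chamber; untreated wells = 100%. IC50 by nonlinear regression over at least seven concentrations.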

Data set [4] in a line: Selectivity index, ratio of MNTD90 for cytotoxicity against BALB/c mouse splenocytes to IC50 for trypamostigote form of Trypanosoma cruzi Y infected in African green monkey Vero cells. As to conditions: read-out: Selectivity Index. It is filed as toxicity, cell-based.

Take `O=C1c2ccccc2C(=O)N1C/C=N/N=c1\scc(-c2ccc(-c3ccccc3)cc2)n1-c1ccccc1`: the MNTC at 24 h in data set [1] came to 194 µM. Besides, the IC50 was found to be 44.2 µM in the data set on Trypanosoma cruzi [2] and 98 µM in the data set with Trypanosoma cruzi [3].
For `O=C1c2ccccc2C(=O)N1Nc1nc(CCl)cs1`, the MNTC at 24 h in data set [1] is 17 µM. Besides, the IC50 stood at 226 µM with Trypanosoma cruzi [2] and 54.4 µM with Trypanosoma cruzi [3]. For the same molecule, in data set [4], the selectivity ratio was determined as 0.3.
On to `O=C1c2ccccc2C(=O)N1C/C=N/N=c1\scc(-c2ccc(Cl)cc2)n1-c1ccccc1`, for which the MNTC at 24 h in data set [1] is 211 µM. Also, the values for the IC50 with Trypanosoma cruzi [2] and with Trypanosoma cruzi [3] were 10.6 µM and 18.4 µM, respectively.
Taken in the same sequence, the figures for `O=C1c2ccccc2C(=O)N1Nc1nc(-c2ccc(F)cc2)cs1` were 2.9 µM, 26.5 µM and 52.1 µM.
In the case of `O=C1c2ccccc2C(=O)N1C/C=N/N=c1/[nH]c(CCl)cs1`, the MNTC at 24 h in data set [1] amounted to 73.7 µM. Also, the IC50 with Trypanosoma cruzi [2] amounted to 85.7 µM; in the data set with Trypanosoma cruzi [3], 2.2 µM. Besides, in data set [4], the selectivity ratio stood at 33.5.
On to `O=C1c2ccccc2C(=O)N1Nc1nc(-c2ccc(Br)cc2)cs1`, for which the MNTC at 24 h in data set [1] worked out at 2.5 µM. For the same molecule, the half-inhibitory concentration (IC50) with Trypanosoma cruzi [2] was 14.8 µM; in the data set on Trypanosoma cruzi [3], 89.8 µM.
Taken in the same sequence, the figures for `O=C1c2ccccc2C(=O)N1Nc1nc(-c2cccc([N+](=O)[O-])c2)cs1` were 2.7 µM, 43.2 µM and 91.1 µM.
Regarding `Cc1ccc(-c2csc(NN3C(=O)c4ccccc4C3=O)n2)cc1`, in data set [1], the MNTC at 24 h was determined as 14.9 µM. For the same molecule, the IC50 came out at 70.4 µM with Trypanosoma cruzi [2] and 107 µM with Trypanosoma cruzi [3].
In the case of `O=C1c2ccccc2C(=O)N1C/C=N/N=c1\scc(-c2ccc(Cl)c(Cl)c2)n1-c1ccccc1`, the MNTC at 24 h in data set [1] was 197 µM.
On to `O=C1c2ccccc2C(=O)N1C/C=N/NC(=S)Nc1ccccc1`, for which the MNTC at 24 h in data set [1] worked out at 50 µM. The same molecule returned an IC50 in the data set with Trypanosoma cruzi [2] of 36.9 µM.
Turning to `O=C1c2ccccc2C(=O)N1C/C=N/N=c1\scc(-c2ccc(F)cc2)n1-c1ccccc1`, in data set [1], the MNTC at 24 h was 219 µM. The same molecule registered an IC50 in the data set with Trypanosoma cruzi [3] of 73.8 µM.
Regarding `O=C1c2ccccc2C(=O)N1Nc1nc(-c2ccc(Cl)cc2)cs1`, in data set [1], the MNTC at 24 h came out at 2.8 µM. Also, the results for the IC50 in the data set with Trypanosoma cruzi [2] and in the data set with Trypanosoma cruzi [3] were 30.6 µM and 86.2 µM, respectively.
With `NC(=S)NN1C(=O)c2ccccc2C1=O`, in data set [1], the MNTC at 24 h stood at 4.5 µM. Also, the IC50 with Trypanosoma cruzi [2] worked out at 56.8 µM; with Trypanosoma cruzi [3], 52 µM.
Taken in the same sequence, the figures for `Cc1ccc(-c2cs/c(=N\N=C\CN3C(=O)c4ccccc4C3=O)n2-c2ccccc2)cc1` were 221 µM, 57.8 µM and 33.3 µM.
For `Cc1sc(NN2C(=O)c3ccccc3C2=O)nc1-c1ccc(Br)cc1`, in data set [1], the MNTC at 24 h is 2.4 µM. For the same molecule, the IC50 turned out to be 13.9 µM with Trypanosoma cruzi [2] and 38.2 µM in the data set with Trypanosoma cruzi [3].
Regarding `O=C1c2ccccc2C(=O)N1C/C=N/N=c1\scc(-c2ccccc2)n1-c1ccccc1`, in data set [1], the MNTC at 24 h worked out at 228 µM. In the data set on Trypanosoma cruzi [3], this molecule had an IC50 of 8.8 µM.
Regarding `COc1ccc(-c2cs/c(=N\N=C\CN3C(=O)c4ccccc4C3=O)n2-c2ccccc2)cc1`, the MNTC at 24 h in data set [1] is 213 µM. In addition, it took 10 µM to reach half-maximal inhibition in the data set with Trypanosoma cruzi [3] (IC50).
For the molecule `O=C1c2ccccc2C(=O)N1Nc1nc(-c2ccc(Cl)c(Cl)c2)cs1`, the MNTC at 24 h in data set [1] was determined as 2.6 µM. Moreover, the values for the IC50 with Trypanosoma cruzi [2] and in the data set on Trypanosoma cruzi [3] were 69.3 µM and 88.8 µM, respectively.
Regarding `O=C1c2ccccc2C(=O)N1C/C=N/N=c1\scc(-c2ccc(Br)cc2)n1-c1ccccc1`, the MNTC at 24 h in data set [1] stood at 96.6 µM. The molecule also gave an IC50 in the data set with Trypanosoma cruzi [3] of 9.7 µM.
As for `COc1ccc(-c2csc(NN3C(=O)c4ccccc4C3=O)n2)cc1`, in data set [1], the MNTC at 24 h stood at 14.2 µM. The IC50 in the data set on Trypanosoma cruzi [2] was found to be 6.4 µM; in the data set on Trypanosoma cruzi [3], 50.3 µM.
As to `O=C1c2ccccc2C(=O)N1Nc1nc(-c2ccc(Cl)cc2Cl)cs1`, the MNTC at 24 h in data set [1] amounted to 12.8 µM. Further, the IC50 in the data set on Trypanosoma cruzi [2] was found to be 10.1 µM; in the data set with Trypanosoma cruzi [3], 22.7 µM.
Taken in the same sequence, the figures for `O=C1c2ccccc2C(=O)N1Nc1nc(-c2ccc([N+](=O)[O-])cc2)cs1` were 2.7 µM, 13.3 µM and 84.9 µM.
